Measurements from different studies.
Each line is one published result; the experiments were not run side by side.
MMP2: 72 kDa type IV collagenase (MMP2, Homo sapiens, UniProt P08253)
ADRB2: Beta-2 adrenergic receptor (ADRB2, Homo sapiens, UniProt P07550)
SLC22A2: Solute carrier family 22 member 2 (SLC22A2, Homo sapiens, UniProt O15244)
HDAC7: Histone deacetylase 7 (HDAC7, Homo sapiens, UniProt Q8WUI4)

CC[Si](C#Cc1ccc2c(c1)C=C([N+](=O)[O-])C(C(F)(F)F)O2)(CC)CC (stereo not shown)
IC50 (P2Y purinoceptor 6 (P2RY6, Homo sapiens, UniProt Q15077); calcium signal, antagonist): ~1 µM

Cc1noc(-c2cc3cc(-c4nc(C(=O)NCC5CCOCC5)[nH]c4C)ccc3[nH]2)n1
IC50 (MMP2; enzyme activity, inhibitor): > 20 µM

NCC1OC(c2ccccc2)Cc2c1ccc(O)c2O (stereo not shown)
IC50 (ADRB2; ligand displacement, radioligand; cell membranes): 84.7 µM

Cc1noc(-c2cc3cc(-c4nc(C(=O)NCc5ccccc5)[nH]c4C)ccc3[nH]2)n1
IC50 (MMP2; enzyme activity, inhibitor): > 20 µM

O=C(c1ccc(-c2cccc(C(F)(F)F)c2)o1)N1CCN2CCC1CC2
IC50 (Neuronal acetylcholine receptor subunit alpha-7 (CHRNA7, Homo sapiens, UniProt P36544); ion current, two-electrode voltage clamp; oocytes): 1.2 µM

Cc1c(C(=O)Nc2ccc(C(F)(F)F)cn2)nc(-c2ccc(Cl)cc2Cl)n1-c1ccc(OS(=O)(=O)CCC(F)(F)F)cc1
IC50 (Cannabinoid receptor 2 (CNR2, Homo sapiens, UniProt P34972); GTPγS binding, antagonist; cell membranes): 0.133 µM

O=C(O)CSc1nnc(Br)n1-c1ccc(C2CC2)c2ccccc12
IC50 (SLC22A2; transporter uptake, inhibitor; MDCK-II; 5 min): > 300 µM

CN1CCN(c2ccc(Nc3ncc4cc(C#N)c(=O)n(C5CCCC5)c4n3)cc2)CC1
IC50 (Casein kinase I isoform alpha (CSNK1A1, Homo sapiens, UniProt P48729); enzyme activity, inhibitor): > 10 µM

O=C(c1ccc(Cl)s1)N(CCN1CCCC1)c1nc2ccccc2s1
IC50 (Short transient receptor potential channel 6 (Trpc6, Mus musculus, UniProt Q61143); calcium signal, fluorescence): 8.8 µM

O=S(=O)(Nc1ccc2cccc(O)c2n1)c1ccc(-c2ccccc2)cc1
IC50 (MMP2; enzyme activity, inhibitor, fluorescence): 48 µM

CN(C)CCC1(c2ccc(Cl)cc2)Cc2ccccc2C(=O)O1 (stereo not shown)
IC50 (ADRB2; ligand displacement, radioligand; cell membranes): 86.8 µM

CCCC[C@H](NC(=O)[C@H](C)c1c(C)[nH]c2ccc(O)cc12)c1ncc(-c2cc3ccccc3nc2OC)[nH]1
IC50 (HDAC7; enzyme activity, inhibitor): > 45 µM

CC(C)c1nc(CN(C)C(=O)N[C@@H](CCN2CCOCC2)C(=O)N[C@H](CC[C@H](Cc2ccccc2)NC(=O)OCc2cncs2)Cc2ccccc2)cs1
IC50 (SLC22A2; transporter uptake, inhibitor; MDCK-II): 33 µM

Cc1noc(-c2cc3cc(-c4cc(C(=O)NCc5ccc(C(=O)O)cc5)nn4C)ccc3[nH]2)n1
IC50 (MMP2; enzyme activity, inhibitor): > 20 µM

Cn1c(=O)c([N+](=O)[O-])c(Cl)c2ccccc21
IC50 (Adenylate cyclase type 8 (Homo sapiens, UniProt P40145); cAMP, inhibitor): 1.6 µM

COc1ccc2nc(/N=C3/NC(=O)C(=Cc4ccccc4)S3)sc2c1
IC50 (Aldo-keto reductase family 1 member B1 (Akr1b1, Rattus norvegicus, UniProt P07943); enzyme activity, inhibitor, absorbance; pH 6.2): > 50 µM

Nc1ccc(-c2ccncc2)cc1NC(=O)N1CCCC1
IC50 (HDAC7; enzyme activity, inhibitor): > 33.3 µM

CN(C(=O)n1cnc(-c2ccc[n+]([O-])c2)c1)C1CCCCC1
IC50 (SLC22A2; transporter uptake, inhibitor; MDCK-II): > 33.3 µM

CCC1(c2ccc(C)cc2)C(=O)N(C(=O)OC(C)C)N1C(=O)OC(C)C (stereo not shown)
IC50 (Protein phosphatase methylesterase 1 (Mus musculus, UniProt Q8BVQ5); enzyme activity, inhibitor): 1.3 µM
